In ChEMBL document CHEMBL2434946, “Synthesis of lipoic acid-peptide conjugates and their effect on collagen and melanogenesis” (Eur J Med Chem, 2013):
The source made the active and inactive calls. No cut-off for these calls is given here. Peptide text beside a SMILES is read from it.

Columns and labels:
[1] = Cytotoxicity against mouse B16F10 cells assessed as cell viability after 48 hrs by MTT assay; type: cell-based, B16-F10; conditions: read-out: MNCC
How it was run: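 B16F10 mouse melanoma cells grown in DMEM with 10% FBS, 1% penicillin-streptomycin and […] at 37 °C under 5% CO2. Exposed to samples 48 h at 37 °C, then MTT added for 3 h with A570 read-out. Reported value is the highest tested dose that caused no loss of viability.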

[2] = biological target: T1, Tyrosinase (Mus musculus) (UniProt P11344); assay: Inhibition of tyrosinase in mouse B16F10 cells assessed as inhibition of melanin synthesis at 0.25 mM after 72 hrs by spectrophotometry relative to control; type: cell-based; conditions: B16-F10
T1 sequence (whole entry): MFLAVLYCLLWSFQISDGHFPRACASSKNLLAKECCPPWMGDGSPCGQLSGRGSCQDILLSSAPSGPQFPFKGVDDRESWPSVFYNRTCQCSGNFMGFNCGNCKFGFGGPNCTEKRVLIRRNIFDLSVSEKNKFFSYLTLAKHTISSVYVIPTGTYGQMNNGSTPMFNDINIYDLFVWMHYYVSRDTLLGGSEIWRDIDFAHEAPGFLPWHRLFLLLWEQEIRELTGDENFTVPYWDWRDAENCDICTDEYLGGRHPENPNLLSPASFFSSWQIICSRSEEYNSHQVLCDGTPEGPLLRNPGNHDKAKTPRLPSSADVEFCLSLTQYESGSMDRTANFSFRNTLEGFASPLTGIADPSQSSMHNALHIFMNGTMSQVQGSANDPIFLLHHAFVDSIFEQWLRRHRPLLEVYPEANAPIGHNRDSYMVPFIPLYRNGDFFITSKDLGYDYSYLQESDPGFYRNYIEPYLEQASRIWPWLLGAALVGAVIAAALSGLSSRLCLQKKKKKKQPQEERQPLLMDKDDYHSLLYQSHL
How it was run: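 B16F10 cells grown with α-MSH were treated with samples for 72 h, then counted, washed and pelleted. Pellets solubilized in 1 N NaOH plus phosphate buffer pH 6.8 containing 1% Triton X-100 and 2 mM PMSF. Melanin read at 405 nm against a synthetic melanin standard curve and expressed as percent of control; triplicate, mean ± SD.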

[3] = Induction of HDF proliferation at 5 mM after 48 hrs by MTT assay relative to control; type: functional, Homo sapiens
How it was run: (§1)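 Human dermal fibroblasts grown in DMEM with 10% FBS and 1% penicillin-streptomycin at 37 °C under 5% CO2. Treated 48 h at 0.5, 2.5 and 5 mM. MTT ([…]) added for 3 h at 37 °C, then absorbance read at 570 nm. Result expressed as percent viable cells versus untreated control; triplicate, mean ± SD.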

[4] = biological target: T2, Tyrosinase (Agaricus bisporus) (UniProt O42713); assay: Inhibition of mushroom tyrosinase using L-DOPA as substrate at 2.5 mM preincubated for 10 to 15 mins prior to substrate addition by spectrophotometry
T2 sequence (whole entry): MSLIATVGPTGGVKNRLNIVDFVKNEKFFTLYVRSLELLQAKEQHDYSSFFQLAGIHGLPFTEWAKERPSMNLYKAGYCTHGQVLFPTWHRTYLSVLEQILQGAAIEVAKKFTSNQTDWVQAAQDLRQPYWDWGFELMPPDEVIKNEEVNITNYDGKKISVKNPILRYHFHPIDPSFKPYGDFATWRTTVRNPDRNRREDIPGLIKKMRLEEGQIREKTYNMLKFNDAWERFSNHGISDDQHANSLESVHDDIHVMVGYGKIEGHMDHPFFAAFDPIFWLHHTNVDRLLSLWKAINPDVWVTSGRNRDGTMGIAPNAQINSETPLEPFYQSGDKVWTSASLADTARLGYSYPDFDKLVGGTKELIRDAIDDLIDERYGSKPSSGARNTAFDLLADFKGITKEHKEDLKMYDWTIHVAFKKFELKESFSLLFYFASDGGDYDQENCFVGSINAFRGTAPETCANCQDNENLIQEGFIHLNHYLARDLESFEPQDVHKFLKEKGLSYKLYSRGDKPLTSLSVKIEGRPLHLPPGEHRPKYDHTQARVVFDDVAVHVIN
How it was run: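 Mushroom tyrosinase (625 U/mL solution) pre-incubated with sample in phosphate-buffered saline for 10–15 min at 25 °C. Reaction started with 0.03% L-DOPA, and dopachrome formation read at 475 nm. Result given as percent inhibition; triplicate, mean ± SD.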

HDF [5] = assay: Induction of collagen synthesis in HDF at 0.5 mM after 24 hrs by EIA; type: functional; conditions: Homo sapiens
How it was run: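 HDFs seeded at 5 × 10^4 cells and grown 24 h in DMEM with 10% FBS. Medium then switched to serum-free medium containing sample (0.5 mM) for 24 h. Type I procollagen in the supernatant measured by enzyme immunoassay kit; triplicate, mean ± SD.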

[6] = Inhibition of UV light-induced MMP-1 protein expression in HDF after 72 hrs UV light irradiation by ELISA; type: functional; conditions: for inhibition: Homo sapiens
How it was run: (§2)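 HDFs washed twice with PBS, then exposed to UVA at 6.3 J/cm2. MMP-1 protein in culture medium measured by ELISA 72 h after irradiation: anti-MMP-1 monoclonal 60 min at 37 °C, alkaline phosphatase-conjugated anti-mouse IgG 30 min, OD405. IC50 taken as the dose that lowers UV-induced MMP-1 by 50%; triplicate, mean ± SD.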

HDF [7] = assay: Induction of HDF proliferation at 0.1 mM after 48 hrs by MTT assay relative to control; type: functional; conditions: Homo sapiens
[8] = Cytotoxicity against HDF at 0.5 to 5 mM after 48 hrs by MTT assay; conditions: human, 5000 µM; how it was run: as §1
[9] = Solubility of the compound in water; type: physicochemical
[10] = Inhibition of UV light-induced MMP-1 protein expression in HDF at 0.5 mM after 72 hrs UV light irradiation by ELISA; type: functional; conditions: Homo sapiens; how it was run: as §2
[11] = Induction of HDF proliferation at 0.5 mM after 48 hrs by MTT assay relative to control; type: functional, Homo sapiens; how it was run: as §1

| inhibition [2] [%] | inhibition [4] | solubility [9] [mg/mL] | IC50 [6] [µM] | Compound | MNTC at 48 h [1] [mM] | Activity [3] [%] | Activity (HDF [5]) | inhibition [6] | Activity (HDF [7]) | Activity [8] | inhibition [10] [%] | Activity [11] [%] |
| --- | --- | --- | --- | --- | --- | --- | --- | --- | --- | --- | --- | --- |
| 7.5 | Active |  |  | H-KTTKS-OH | 5 | 13.4 | Active | Dose-dependent effect |  |  |  |  |
|  | Active |  |  | O=C(O)CCCCC1CCSS1 (stereo not drawn) [LIPOIC ACID, ALPHA] | 0.1 |  |  |  | inactive | Toxic |  |  |
| 46.1 | 60.2% | > 100 | 500 | C[C@@H](O)[C@H](NC(=O)[C@H](CCCCN)NC(=O)CCCC[C@@H]1CCSS1)C(=O)N[C@H](C(=O)N[C@@H](CCCCN)C(=O)N[C@@H](CO)C(=O)O)[C@@H](C)O (HELM PEPTIDE1{[O=C(CCCC[C@@H]1CCSS1)[*:2]].K.T.T.K.S}$$$$V2.0) | 1 |  | Active | Dose-dependent effect |  |  | 49.5 | 24.5 |
